proCasp7 act = procaspase-7 activators, primary screen, counter-screen for procaspase-3 activator project, biochemical, absorbance, HTS, human; Caspase-7 (Homo sapiens), P55210; recombinant procaspase-7, Ac-DEVD-pNA absorbance 405 nm; D23A/D198A/D206A triple mutant, cannot self-cleave; scale: DMSO 0, 5 µM enzyme 100; activation, % at 8.5 µM; 330,000 compounds, 0.093% hits; AID 463210, 2010;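 active means percent activation above the screen-wide mean plus 3 SD, cut at about 25% in these data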
Target sequence (P55210 whole entry D23A/D198A/D206A): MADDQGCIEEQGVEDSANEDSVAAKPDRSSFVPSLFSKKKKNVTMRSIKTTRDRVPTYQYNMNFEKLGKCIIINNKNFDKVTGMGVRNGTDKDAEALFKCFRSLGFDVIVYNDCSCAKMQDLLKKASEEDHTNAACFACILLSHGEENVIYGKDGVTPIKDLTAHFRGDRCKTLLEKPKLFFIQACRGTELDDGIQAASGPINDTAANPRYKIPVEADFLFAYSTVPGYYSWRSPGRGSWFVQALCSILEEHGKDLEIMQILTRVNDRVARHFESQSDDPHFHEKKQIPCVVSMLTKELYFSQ
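signal = Epi-absorbance of released pNA at 405 nm, two timepoints | assay system = Uncleavable procaspase-7 mutant enzyme | reagent = Ac-DEVD-pNA substrate, 400 µM as added | times = 1 h enzyme–compound preincubation and 2 h substrate reaction, both 25 °C | benchmarks = low DMSO alone, high DMSO plus 5 µM PC-7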
proCasp3 act = activators of human procaspase-3 D3A mutant, primary screen, biochemical, absorbance, PC-3 D3A mutant, single concentration | AID 463141, 2010 | activation, % at 8.5 µM | Caspase-3 (Homo sapiens), P42574 | recombinant procaspase-3 D3A, Ac-DEVD-pNA absorbance 405 nm | 330,000 compounds, 0.11% hits;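 active means activation above the mean of all tested compounds plus 3 SD, cut at about 21% in these data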;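 further: 0% = DMSO alone and 100% = DMSO wells spiked with extra 5 µM PC-3 D3A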
Target sequence (P42574 whole entry D9A/D28A/D175A): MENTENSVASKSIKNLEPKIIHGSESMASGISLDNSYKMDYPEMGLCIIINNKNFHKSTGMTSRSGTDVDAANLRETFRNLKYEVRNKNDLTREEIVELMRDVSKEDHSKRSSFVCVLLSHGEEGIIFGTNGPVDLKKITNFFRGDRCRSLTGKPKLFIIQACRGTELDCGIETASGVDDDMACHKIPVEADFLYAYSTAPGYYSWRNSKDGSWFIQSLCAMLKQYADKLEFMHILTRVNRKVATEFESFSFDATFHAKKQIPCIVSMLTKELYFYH
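Assay system – Procaspase-3 D3A mutant · Benchmarks – DMSO low control, extra-enzyme high control · Technique – 405 nm absorbance of p-nitroaniline, reads at 0 and 120 min · Doses – 8.5 µM nominal · Measure – % activation between DMSO and enzyme-spiked controls · Also added – Ac-DEVD-pNA chromogenic peptide substrate · Schedule – 1 h compound preincubation, 2 h substrate hydrolysis at 25 °C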
CHT inh = inhibitors of human choline transporter CHT | CHT-expressing cells, membrane potential dye, choline response; hits give low values | B-score at 10 µM | 310,000 compounds, 0.86% hits;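 active means B-score over 3 SD under the library average, and starting fluorescence ratio not unusually high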;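 further: choline stimulus applied at its EC90 after an EC20 pre-addition; B-score computed on integrated fluorescence ratio after choline addition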
CHT PAM = CHT positive allosteric modulators, primary screen, cell-based, membrane potential dye, choline EC20; B-score at 10 µM; 310,000 compounds, 0.49% hits; CHT-expressing cells; hits give high values; LV-AA mutant CHT in HEK293 cells; AID 488977, 2010;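 active means initial fluorescence not abnormally high and integrated response B-score, plate-corrected, over 3 SD above library mean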
CHT activ conf = CHT activators, confirmation, cell-based, membrane potential dye, duplicate; shares compounds with CHT PAM; CHT-expressing cells, membrane potential dye fluorescence (FDSS); % of choline EC20–EC90 response window; HEK293 expressing CHT LV-AA mutant; choline added at its EC20; activation, % at 10 µM; 2,500 compounds, 91% hits; AID 504833, 2011;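 active means primary screen active, with duplicate mean activation above negative control mean plus 3 SD, cut at about 11% in these data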
HEK293 MP dye = membrane potential response in parental HEK293 cells, counter-screen for CHT activator project, cell-based, membrane potential dye; shares compounds with CHT PAM; 2,500 compounds, 62% hits; ratio readout change at 10 µM, hits read low; membrane potential dye fluorescence (FDSS); measured after EC20 choline addition;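 active means duplicate-averaged ratio beyond 3 SD from buffer wells, up or down, though filed actives are nearly all decreases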
Active calls of the source: *; i = inactive; . = not tested or not shown. This is a sample that favours compounds with a hit; in the whole collection about 1.3% have one here.

SMILES	proCasp7 act	proCasp3 act	CHT inh	CHT PAM	CHT activ conf	HEK293 MP dye
COc1ccc(NC(=O)C2CCN(C(=O)Nc3ccccc3)CC2)cc1S(=O)(=O)N(C)C	6	5	.	.	.	.
Cc1cc(S(=O)(=O)N2CCN(c3ccccc3F)CC2)ccc1-n1cnnn1	11	-2	i	i	.	.
Cn1nc([N+](=O)[O-])nc1Oc1ccc(C(C)(C)C)cc1	-5	-1	i	i	.	.
C=CCn1c[n+](CC(=O)c2ccc(Br)s2)c2ccccc21	4	-6	i	i	45*	-27*
Cc1noc(C)c1CSc1nnc2n(-c3ccccc3)c(=O)c3ccccc3n12	5	-1	i	i	.	.
COc1ccc(N(C(C)=O)S(=O)(=O)c2cccc3cccnc23)cc1	2	8	i	i	.	.
O=c1c2ccccc2n(CC(O)CN2CCOCC2)c2ccccc12 (stereo unspecified)	-13	-16	i	i	11*	i
O=c1oc2ccccc2c(N2CCC(c3ccccc3)CC2)c1[N+](=O)[O-]	3	2	i	i	5	i
N=c1c2c(n(Cc3ccc(Cl)c(Cl)c3)c3c1CCC3)CCCC2	13	-1	i	9.6*	78*	-39*
CCOC(=O)c1cn(CC)c2cc(N3CCCCC3)c(F)cc2c1=O	7	-2	i	i	.	.
C/C(=N/NC(=O)c1ccccn1)c1ccncc1	4	-1	i	i	.	.
O=S(=O)(Nc1ccc2ccccc2n1)c1ccccc1	2	4	i	i	.	.
CCC1=C(OC(=O)N(CC)CC)N2C(=O)OC(=NCC3CC3)[C@]2(Cc2ccccc2)[C@H]2C1=CC[C@H]1C(=O)N(C)C(=O)[C@H]12	-1	14	i	7.2*	40*	i
Cc1nc(N=C(N)N)nc2ccccc12	8	-2	i	8.1*	67*	-60*
COc1ccc(C(CNC(=O)CSc2ccc(Br)cc2C)N2CCOCC2)cc1 (stereo unspecified)	13	0	i	i	-1	i
CN(C)CCCNC(=O)C[C@H]1C[C@H](C(=O)N2CCOCC2)[C@@]2(C)c3[nH]c4cc(-c5ccco5)ccc4c3CCN2C1=O	2	2	.	.	.	.
Cc1ccc(N/C(N)=N/c2nc(CSc3nnc(N)s3)cc(=O)[nH]2)cc1	13	-8	i	i	5	i
Cc1nn2c3ccccc3n(CCN3CCCCC3)c2nc1=O	-3	-1	i	7.1*	39*	-42*
CN1CCN(Cc2nc3ccccc3c(=O)n2Cc2nc(-c3ccccc3F)cs2)CC1	-3	0	i	8.2*	30*	i
NC(=O)c1cc(NC(=O)CCNS(=O)(=O)c2cccc(C(F)(F)F)c2)cc(C(N)=O)c1	5	5	i	i	.	.
Cc1cc(C)c(NC(=O)C2CC(=O)N(C3CCCC3)C2)c(C)c1 (stereo unspecified)	4	0	.	.	.	.
CC(=O)Nc1nc2ccc(S(=O)(=O)N3CCCCC3)cc2s1	9	3	i	i	.	.
FC(F)(F)COc1nc(N2CCOCC2)nc(N(c2ccccc2)c2ccccc2)n1	-3	2	i	i	.	.
COc1ccc(CCN=C(N)Nc2nc(C)cc(C)n2)cc1	5	4	i	6.5*	50*	-41*
COc1cc(NC(=O)Cc2c(C(=O)O)n(C)c3ccccc23)cc(OC)c1OC	-1	0	i	i	.	.
SMILES	proCasp7 act	proCasp3 act	CHT inh	CHT PAM	CHT activ conf	HEK293 MP dye
N=c1c2c(n(Cc3ccc(Br)cc3)c3c1CCC3)CCCC2	-8	-4	i	i	.	.
COc1ccc(C2=NOC(COc3ccc4c(C)cc(=O)oc4c3)C2)c(OC)c1 (stereo unspecified)	-2	-4	i	i	.	.
Cc1cc(=O)[nH]c2c1c(C)nn2-c1ccccc1	11	-8	i	i	.	.
CN1CCN(CCCN2c3ccccc3Sc3ccc(S(=O)(=O)N(C)C)cc32)CC1	-12	0	i	i	16*	-30*
COc1ccc(Cc2nnc(SCC(=O)Nc3ccccc3C)n(N)c2=O)cc1	-3	-7	i	i	.	.
Cc1cc(N2CCN(S(=O)(=O)c3ccc(Cl)cc3)CC2)c2ccccc2n1	-1	10	i	i	.	.
CCCCn1c(N)c(N(CCC(C)C)C(=O)C2CCCN(C(=O)c3ccc(Cl)cc3)C2)c(=O)[nH]c1=O (stereo unspecified)	-3	0	i	8.8*	12*	i
N=c1c(C(=O)NC2CCCC2)cc2c(=O)n3ccccc3nc2n1CCN1CCOCC1	-7	-14	i	i	48*	-38*
CCCCN(CCCC)CC(O)COc1ccccc1Br (stereo unspecified)	5	2	i	6.7*	26*	i
O=C(c1ccco1)N(CCC(c1ccccc1)c1ccco1)Cc1ccccc1 (stereo unspecified)	-10	6	i	6.4*	40*	i
O=C(CSC1=NCCN1)Nc1cccc([N+](=O)[O-])c1	3	-11	i	6.7*	51*	-45*
CCCCC(=O)Nc1ccccc1N1CCN(c2ccccc2)CC1	5	-8	i	i	22*	i
COc1ncccc1-c1nnn(-c2ccc(Cl)nc2)n1	-7	12	i	i	48*	-41*
Cc1cc(Cl)ccc1NC(=O)COC(=O)c1c(C)noc1C	3	-5	.	.	.	.
CCOc1ccc(/C=C2\SC(=S)N(CCC(=O)O)C2=O)cc1	-9	-11	i	i	.	.
O=C(CN1C(=O)CCC1=O)Nc1nc(-c2nc3ccccc3s2)cs1	6	-4	i	i	18*	i
CCC(=O)N1CCN(c2ccccc2NC(=O)c2ccc([N+](=O)[O-])o2)CC1	4	1	i	8.9*	12*	i
COc1ccccc1C1CC(c2ccc(Cl)cc2)Nc2ncnn21 (stereo unspecified)	6	0	i	i	30*	i

Source: PubChem
